This is an account of results in ChEMBL document CHEMBL4261600 (Eur J Med Chem, 2018).

Active and inactive are the calls of the source.

The target in data set [1] is Serine/threonine-protein kinase PAK 3 (Homo sapiens) (UniProt O75914). The data set is described as follows: Binding affinity to wild-type human full length PAK3 (M1 to R544 residues) expressed in bacterial expression system assessed as remaining unbound target protein level at 1000 nM by Kinomescan method relative to control. In outline: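 Profiled in a KINOMEscan binding panel with the inhibitor at a single concentration of 1 μM. Binding to each kinase was read out as percent of control, relative to a DMSO control. Strong binders were defined as those with a percent control value below 1.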

Data set [2] concerns the target Epidermal growth factor receptor (Homo sapiens) (UniProt P00533). The data set is described as follows: Binding affinity to wild-type human partial length EGFR (R669 to V1011 residues) expressed in bacterial expression system assessed as remaining unbound target protein level at 1000 nM by Kinomescan method relative to control.
In data set [3] the target is Tyrosine-protein kinase CSK (Homo sapiens) (UniProt P41240). The experiment in a line: Binding affinity to wild-type human full length CSK (M1 to L450 residues) expressed in bacterial expression system assessed as remaining unbound target protein level at 1000 nM by Kinomescan method relative to control. An outline of the steps: (§1)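 KINOMEscan competitive binding profile at 1 μM inhibitor. Remaining target binding reported as percent of DMSO control.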

In data set [4] the target is TRAF2 and NCK-interacting protein kinase (Homo sapiens) (UniProt Q9UKE5). The data set is described as follows: Binding affinity to wild-type human partial length TNIK (D4 to K311 residues) expressed in bacterial expression system assessed as remaining unbound target protein level at 1000 nM by Kinomescan method relative to control.
The test system of a further data set is MV4-11. The experiment in a line: Antitumor activity against human MV4-11 cells xenografted in nu/nu mouse assessed as tumor growth inhibition at 20 to 30 mg/kg, po administered via gavage for 21 days measured on day 21 post last dose. It is filed as functional, organism-based. In outline:
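Female nu/nu mice, five weeks old, implanted subcutaneously in the right flank with 5 million MV4-11 cells in PBS/Matrigel 1:1. Daily oral gavage in 0.5% methylcellulose/0.4% Tween80 started at tumor volume 200–400 mm³, 10, 20 or 30 mg/kg/day or vehicle, 5 mice per group. Tumor volume (W²×L)/2 and body weight measured daily; mean ± SEM.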
For orientation: Xenograft models place foreign cells or tissue in a host animal.

The target of data set [5] is Vascular endothelial growth factor receptor 2 (Homo sapiens, UniProt P35968). The data set is described as follows: Binding affinity to wild-type human partial length VEGFR2 (R787 to P1253 residues) expressed in mammalian expression system assessed as remaining unbound target protein level at 1000 nM by Kinomescan method relative to control. Conditions: read-out: Activity.

Data set [6] addresses Serine/threonine-protein kinase PAK 2 (Homo sapiens) (UniProt Q13177). The experiment in a line: Binding affinity to wild-type human partial length PAK2 (P151 to R525 residues) expressed in bacterial expression system assessed as remaining unbound target protein level at 1000 nM by Kinomescan method relative to control.
Data set [7] concerns the target Serine/threonine-protein kinase 26 (Homo sapiens) (UniProt Q9P289). The experiment in a line: Binding affinity to wild-type human full length MST4 (M1 to P416 residues) expressed in mammalian expression system assessed as remaining unbound target protein level at 1000 nM by Kinomescan method relative to control. In outline: (§2)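 Single-point competition binding screen across a panel of 468 kinases and mutants, with the inhibitor at 1 μM. Binding is read out as percent of a DMSO control, and targets below 1 percent control were classed as strong binders.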

Data set [8] deals with Receptor-type tyrosine-protein kinase FLT3 (Homo sapiens), P36888 [K663Q]. The data set is described as follows: Binding affinity to human partial length FLT3 K663Q mutant (V592 to Y969 residues) expressed in bacterial expression system assessed as remaining unbound target protein level at 1000 nM by Kinomescan method relative to control. In outline:
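KINOMEscan competition-binding profiling across the panel of 468 kinases and mutants, with inhibitor tested at 1 μM. Binding is expressed as percent of control, with DMSO as the reference control.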

The target of data set [9] is Ephrin type-B receptor 6 (Homo sapiens) (UniProt O15197). The experiment in a line: Binding affinity to wild-type human partial length EPHB6 (Q634 to P948 residues) expressed in mammalian expression system assessed as remaining unbound target protein level at 1000 nM by Kinomescan method relative to control.
The nature of data set [10]: MRT (0 to t) in mouse at 10 mg/kg, po by LC-MS/MS analysis. In kind it is ADME, organism-based. Conditions: in vivo.
Data set [11] addresses 5'-AMP-activated protein kinase catalytic subunit alpha-1 (Homo sapiens) (UniProt Q13131). The data set is described as follows: Binding affinity to wild-type human partial length AMPK alpha1 (M1 to E306 residues) expressed in bacterial expression system assessed as remaining unbound target protein level at 1000 nM by Kinomescan method relative to control. An outline of the steps: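 KINOMEscan competition binding profile across a panel of 468 kinases and mutants, with the inhibitor tested at a single concentration of 1 μM. Binding is reported as percent of control, meaning signal relative to a DMSO control.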

The target of data set [12] is Interferon-induced, double-stranded RNA-activated protein kinase (Homo sapiens) (UniProt P19525). The experiment in a line: Binding affinity to wild-type human partial length PRKR (F247 to C551 residues) expressed in bacterial expression system assessed as remaining unbound target protein level at 1000 nM by Kinomescan method relative to control.
Data set [13] concerns the target Dual specificity protein kinase CLK3 (Homo sapiens) (UniProt P49761). The experiment in a line: Binding affinity to wild-type human full length CLK3 (M1 to R490 residues) expressed in bacterial expression system assessed as remaining unbound target protein level at 1000 nM by Kinomescan method relative to control. In outline:
as §2

Data set [14] concerns the target AP2-associated protein kinase 1 (Homo sapiens) (UniProt Q2M2I8). The data set is described as follows: Binding affinity to human wild-type AAK1 (G25 to L333 residues) expressed in bacterial expression system assessed as remaining unbound target protein level at 1000 nM by Kinomescan method relative to control. An outline of the steps: as §1
Data set [15] has as its target Serine/threonine-protein kinase D2 (Homo sapiens) (UniProt Q9BZL6). The experiment in a line: Binding affinity to wild-type human partial length PRKD2 (A519 to E838 residues) expressed in bacterial expression system assessed as remaining unbound target protein level at 1000 nM by Kinomescan method relative to control.
In data set [16] the target is Serine/threonine-protein kinase SIK3 (Homo sapiens) (UniProt Q9Y2K2). The experiment in a line: Binding affinity to wild-type human partial length QSK (A90 to L395 residues) expressed in mammalian expression system assessed as remaining unbound target protein level at 1000 nM by Kinomescan method relative to control.
Data set [17] has as its target Ephrin type-A receptor 7 (Homo sapiens) (UniProt Q15375). The experiment in a line: Binding affinity to wild-type human partial length EPHA7 (Y608 to S912 residues) expressed in bacterial expression system assessed as remaining unbound target protein level at 1000 nM by Kinomescan method relative to control. An outline of the steps: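 KINOMEscan binding panel of 468 kinases/mutants. Inhibitor was tested at a single concentration of 1 μM. Binding is reported as percent of control, defined relative to a DMSO control.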

Data set [18] is described as follows: Clearance in beagle dog at 2 mg/kg, iv by LC-MS/MS analysis. In kind it is ADME, organism-based, Canis lupus familiaris. The following applies: in vivo.
The target of data set [19] is Serine/threonine-protein kinase 17A (Homo sapiens) (UniProt Q9UEE5). The data set is described as follows: Binding affinity to wild-type human partial length DRAK1 (R32 to E363 residues) expressed in bacterial expression system assessed as remaining unbound target protein level at 1000 nM by Kinomescan method relative to control.
Sequence of Serine/threonine-protein kinase 17A (Homo sapiens) (Q9UEE5 whole entry, the tested form may be a part): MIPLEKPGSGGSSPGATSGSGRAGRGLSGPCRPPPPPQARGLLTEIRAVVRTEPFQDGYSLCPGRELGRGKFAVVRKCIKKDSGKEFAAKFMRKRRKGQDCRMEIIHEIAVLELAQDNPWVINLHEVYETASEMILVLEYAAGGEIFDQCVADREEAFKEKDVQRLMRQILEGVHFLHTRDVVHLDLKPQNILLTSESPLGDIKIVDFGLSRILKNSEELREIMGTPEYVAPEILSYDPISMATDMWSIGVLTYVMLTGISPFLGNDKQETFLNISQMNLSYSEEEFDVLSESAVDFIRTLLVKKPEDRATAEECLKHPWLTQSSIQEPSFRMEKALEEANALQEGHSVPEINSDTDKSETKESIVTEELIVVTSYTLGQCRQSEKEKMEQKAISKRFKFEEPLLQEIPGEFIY

Sequence of Dual specificity protein kinase CLK3 (Homo sapiens) (P49761 whole entry, looked up, the tested form may be a part): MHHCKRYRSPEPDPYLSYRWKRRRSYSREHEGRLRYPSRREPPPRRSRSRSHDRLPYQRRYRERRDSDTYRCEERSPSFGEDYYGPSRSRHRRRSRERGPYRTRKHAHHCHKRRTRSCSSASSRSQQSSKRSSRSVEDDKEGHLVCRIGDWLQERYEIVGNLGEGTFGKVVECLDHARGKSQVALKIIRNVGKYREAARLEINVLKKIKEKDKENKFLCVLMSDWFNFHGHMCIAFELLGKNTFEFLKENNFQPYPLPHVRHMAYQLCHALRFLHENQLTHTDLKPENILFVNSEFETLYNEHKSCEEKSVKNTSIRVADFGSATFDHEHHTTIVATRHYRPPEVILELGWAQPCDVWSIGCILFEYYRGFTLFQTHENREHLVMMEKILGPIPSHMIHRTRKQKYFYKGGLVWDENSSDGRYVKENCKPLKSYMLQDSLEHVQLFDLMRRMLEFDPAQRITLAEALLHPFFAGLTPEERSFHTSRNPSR
Sequence of 5'-AMP-activated protein kinase catalytic subunit alpha-1 (Homo sapiens) (Q13131 whole entry, looked up, the tested form may be a part): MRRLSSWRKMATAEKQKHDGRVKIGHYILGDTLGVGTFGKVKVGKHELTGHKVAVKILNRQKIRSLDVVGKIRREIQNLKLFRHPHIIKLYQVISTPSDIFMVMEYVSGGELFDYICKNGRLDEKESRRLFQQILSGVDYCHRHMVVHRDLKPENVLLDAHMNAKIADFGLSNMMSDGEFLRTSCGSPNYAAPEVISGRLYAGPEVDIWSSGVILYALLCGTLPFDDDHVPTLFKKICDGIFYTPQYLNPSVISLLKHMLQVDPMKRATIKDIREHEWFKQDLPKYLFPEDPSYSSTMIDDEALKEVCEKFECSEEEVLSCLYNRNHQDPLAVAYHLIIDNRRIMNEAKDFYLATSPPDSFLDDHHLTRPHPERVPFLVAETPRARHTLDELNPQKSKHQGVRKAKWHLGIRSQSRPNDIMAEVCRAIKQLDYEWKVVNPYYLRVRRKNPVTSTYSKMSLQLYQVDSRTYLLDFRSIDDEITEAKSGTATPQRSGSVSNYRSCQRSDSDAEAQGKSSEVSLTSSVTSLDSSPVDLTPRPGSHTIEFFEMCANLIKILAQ
Sequence of Serine/threonine-protein kinase PAK 2 (Homo sapiens) (Q13177 whole entry, the tested form may be a part): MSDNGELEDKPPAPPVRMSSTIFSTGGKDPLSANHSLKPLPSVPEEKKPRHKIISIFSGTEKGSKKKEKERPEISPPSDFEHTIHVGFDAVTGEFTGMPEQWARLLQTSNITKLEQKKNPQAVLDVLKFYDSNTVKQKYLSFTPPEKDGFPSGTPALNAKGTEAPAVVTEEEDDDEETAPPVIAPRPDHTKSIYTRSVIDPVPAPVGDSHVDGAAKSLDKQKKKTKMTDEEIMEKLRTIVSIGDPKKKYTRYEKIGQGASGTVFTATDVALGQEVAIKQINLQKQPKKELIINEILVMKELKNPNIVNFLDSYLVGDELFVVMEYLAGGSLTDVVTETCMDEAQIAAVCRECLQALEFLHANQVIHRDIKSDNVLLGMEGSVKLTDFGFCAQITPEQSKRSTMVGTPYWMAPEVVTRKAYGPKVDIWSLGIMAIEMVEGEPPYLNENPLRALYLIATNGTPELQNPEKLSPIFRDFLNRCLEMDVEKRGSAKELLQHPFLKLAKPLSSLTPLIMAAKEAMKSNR
Sequence of Serine/threonine-protein kinase 26 (Homo sapiens) (Q9P289 2-416 limits assumed): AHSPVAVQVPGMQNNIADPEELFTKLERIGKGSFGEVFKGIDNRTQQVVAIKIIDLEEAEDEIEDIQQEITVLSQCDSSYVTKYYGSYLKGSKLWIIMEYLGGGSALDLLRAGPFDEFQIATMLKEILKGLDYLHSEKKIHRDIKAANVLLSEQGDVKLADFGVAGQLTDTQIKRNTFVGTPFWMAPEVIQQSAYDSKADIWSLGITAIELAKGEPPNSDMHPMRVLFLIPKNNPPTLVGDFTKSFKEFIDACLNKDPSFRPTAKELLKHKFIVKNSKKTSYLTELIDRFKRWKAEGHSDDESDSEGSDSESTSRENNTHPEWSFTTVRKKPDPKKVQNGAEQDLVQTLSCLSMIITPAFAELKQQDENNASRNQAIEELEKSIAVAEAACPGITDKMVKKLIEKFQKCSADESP
Sequence of Vascular endothelial growth factor receptor 2 (P35968 whole entry, the tested form may be a part): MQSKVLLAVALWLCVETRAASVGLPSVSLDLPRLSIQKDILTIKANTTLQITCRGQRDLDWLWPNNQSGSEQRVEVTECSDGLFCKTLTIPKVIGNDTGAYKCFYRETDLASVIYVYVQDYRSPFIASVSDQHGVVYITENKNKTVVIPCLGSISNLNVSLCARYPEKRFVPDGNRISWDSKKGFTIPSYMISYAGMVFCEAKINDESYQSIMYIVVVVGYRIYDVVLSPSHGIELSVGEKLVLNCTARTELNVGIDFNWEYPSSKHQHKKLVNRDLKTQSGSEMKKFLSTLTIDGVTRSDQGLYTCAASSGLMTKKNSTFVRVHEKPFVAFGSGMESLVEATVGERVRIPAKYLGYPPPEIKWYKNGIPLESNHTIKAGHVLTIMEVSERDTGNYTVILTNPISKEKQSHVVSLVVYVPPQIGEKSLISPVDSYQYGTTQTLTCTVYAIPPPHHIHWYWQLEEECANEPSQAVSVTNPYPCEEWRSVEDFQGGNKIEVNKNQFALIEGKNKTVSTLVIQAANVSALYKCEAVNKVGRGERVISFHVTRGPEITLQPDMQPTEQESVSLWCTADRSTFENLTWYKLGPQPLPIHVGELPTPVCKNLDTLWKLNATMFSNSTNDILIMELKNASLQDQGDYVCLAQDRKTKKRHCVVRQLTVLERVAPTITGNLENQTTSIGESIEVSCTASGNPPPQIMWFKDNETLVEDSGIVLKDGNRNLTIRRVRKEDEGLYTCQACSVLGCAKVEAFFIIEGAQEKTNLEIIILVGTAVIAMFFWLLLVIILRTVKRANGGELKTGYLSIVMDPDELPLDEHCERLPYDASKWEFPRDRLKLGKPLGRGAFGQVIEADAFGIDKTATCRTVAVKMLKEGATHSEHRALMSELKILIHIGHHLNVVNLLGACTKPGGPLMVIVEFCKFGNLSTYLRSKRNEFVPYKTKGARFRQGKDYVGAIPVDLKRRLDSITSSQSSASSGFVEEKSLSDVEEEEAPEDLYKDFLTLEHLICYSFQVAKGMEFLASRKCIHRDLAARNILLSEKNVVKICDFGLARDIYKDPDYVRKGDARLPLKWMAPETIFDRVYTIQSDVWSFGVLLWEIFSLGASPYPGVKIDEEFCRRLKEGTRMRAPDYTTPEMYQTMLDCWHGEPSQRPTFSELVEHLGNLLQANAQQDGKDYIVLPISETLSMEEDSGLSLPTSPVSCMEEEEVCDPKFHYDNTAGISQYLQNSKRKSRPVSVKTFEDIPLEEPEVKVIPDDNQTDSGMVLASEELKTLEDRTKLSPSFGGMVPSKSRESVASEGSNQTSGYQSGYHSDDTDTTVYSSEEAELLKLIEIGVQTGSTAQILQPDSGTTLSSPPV
Sequence of Interferon-induced, double-stranded RNA-activated protein kinase (Homo sapiens) (P19525 whole entry, the tested form may be a part): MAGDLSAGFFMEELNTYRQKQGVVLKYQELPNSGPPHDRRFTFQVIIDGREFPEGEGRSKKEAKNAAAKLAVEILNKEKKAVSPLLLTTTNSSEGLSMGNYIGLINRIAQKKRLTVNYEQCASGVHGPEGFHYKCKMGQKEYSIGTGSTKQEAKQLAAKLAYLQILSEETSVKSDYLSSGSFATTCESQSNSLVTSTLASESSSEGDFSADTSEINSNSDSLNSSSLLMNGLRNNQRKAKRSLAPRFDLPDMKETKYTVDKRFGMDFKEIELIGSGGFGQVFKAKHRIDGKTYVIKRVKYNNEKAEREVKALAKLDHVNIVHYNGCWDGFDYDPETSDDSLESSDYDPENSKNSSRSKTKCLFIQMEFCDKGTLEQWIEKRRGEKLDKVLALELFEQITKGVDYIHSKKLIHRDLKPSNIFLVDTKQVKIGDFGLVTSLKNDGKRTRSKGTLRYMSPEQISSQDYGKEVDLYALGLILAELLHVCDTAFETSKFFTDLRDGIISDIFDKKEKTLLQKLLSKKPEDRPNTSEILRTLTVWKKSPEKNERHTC
Sequence of Tyrosine-protein kinase CSK (Homo sapiens) (P41240 2-450 limits assumed): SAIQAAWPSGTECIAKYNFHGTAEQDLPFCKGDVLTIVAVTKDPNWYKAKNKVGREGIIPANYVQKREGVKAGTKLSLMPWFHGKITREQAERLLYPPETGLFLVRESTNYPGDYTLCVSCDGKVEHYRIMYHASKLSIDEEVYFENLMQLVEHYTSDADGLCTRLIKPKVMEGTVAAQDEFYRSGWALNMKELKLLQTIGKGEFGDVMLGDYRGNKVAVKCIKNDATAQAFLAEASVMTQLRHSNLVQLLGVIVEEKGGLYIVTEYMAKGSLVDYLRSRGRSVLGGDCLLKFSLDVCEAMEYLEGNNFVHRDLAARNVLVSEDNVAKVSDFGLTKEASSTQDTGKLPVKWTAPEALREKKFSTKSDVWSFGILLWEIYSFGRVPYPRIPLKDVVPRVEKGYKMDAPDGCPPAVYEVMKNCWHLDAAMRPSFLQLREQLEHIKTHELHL

For orientation: MRT last means the average time that molecules of a dose stay in the body. As usually defined, the clearance is a measure of how efficiently the substance is removed, as volume per time. Low values mean a low capacity for elimination, high ones a high capacity for elimination. For the compound `COCCN[C@H]1CC[C@H](Nc2cc(-c3csc(NCC4(C#N)CCOCC4)n3)c(Cl)cn2)CC1`, the Activity in [1] was 97%; in data set [2], 94%; in [3] it was 95%; in data set [4], 64%; in [6], 85%; in [7], 96%. Besides, the Activity in data set [8] was found to be 97%; in data set [9], 85%; in data set [11], 94%; in data set [12], 98%; in data set [13], 92%; in [14], 99%. In addition, the Activity in [15] stood at 70%; in data set [16] it was 79%; in data set [17], 94%; in data set [19] it was 100%. Moreover, in the data set on MV4-11, the TGI entry was “Active”. For the same compound, the activity at 1 µM in [5] was determined as 98%. Moreover, the MRT last in data set [10] is 3.24 h. The same compound had a clearance in [18] of 11.9 mL/min/kg.
